Test results from ChEMBL document CHEMBL4038284, “Synthesis of novel quinoline-based 4,5-dihydro-1H-pyrazoles as potential anticancer, antifungal, antibacterial and antiprotozoal agents” (Eur J Med Chem, 2017).
≈ marks a conversion by molar mass, not a printed value. Calls of active or inactive are those of the source. The calls are words filed in the database; no cut-off is given here.

How the values were obtained:
U-251 = assay: Growth inhibition of human U251 cells at 10 uM incubated for 48 hrs by sulforhodamine B assay; assay type: functional, cell-based
In short: (§1)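 NCI-60 single-dose screen at 10 µM for 48 h. Cells were grown in RPMI-1640 with 5% FBS and 2 mM L-glutamine and preincubated 24 h before compound. Time-zero plates were TCA-fixed at compound addition. After exposure, cells were TCA-fixed, stained with SRB and read at 515 nm. Percentage growth was calculated against time-zero and untreated-control absorbances.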

SK-MEL-5 = assay: Growth inhibition of human SK-MEL-5 cells at 10 uM incubated for 48 hrs by sulforhodamine B assay; assay type: functional, cell-based; in short: as §1
SNB-75 = assay: Growth inhibition of human SNB75 cells at 10 uM incubated for 48 hrs by sulforhodamine B assay; assay type: functional, cell-based; in short: as §1
SNB-19 = assay: Growth inhibition of human SNB19 cells at 10 uM incubated for 48 hrs by sulforhodamine B assay; assay type: functional, cell-based; in short: as §1
HOP-62 = assay: Growth inhibition of human HOP62 cells at 10 uM incubated for 48 hrs by sulforhodamine B assay; assay type: functional, cell-based
In short: (§2)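 NCI 60-cell-line screen at a single 10 µM dose. Cells in RPMI-1640 with 5% FBS and 2 mM L-glutamine, pre-incubated 24 h, then treated for 48 h at 37 °C. TCA fixation, sulforhodamine B staining, absorbance at 515 nm. Percentage growth calculated against time-zero and untreated controls.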

Escherichia coli = assay: Antibacterial activity against Escherichia coli ATCC 25922 after 24 hrs by resazurin dye based microdilution assay; assay type: functional; settings: ATCC 25922, 24 h
In short: (§3)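 MIC taken as the lowest concentration giving visible inhibition and/or by resazurin (1 mg/mL). Gentamicin was the control. Run in duplicate, repeated at least three times.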

COLO 205 = assay: Growth inhibition of human COLO205 cells at 10 uM incubated for 48 hrs by sulforhodamine B assay; assay type: functional, cell-based; in short: as §2
MDA-MB-468 = assay: Growth inhibition of human MDA-MB-468 cells at 10 uM incubated for 48 hrs by sulforhodamine B assay; assay type: functional, cell-based
In short: (§4)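 NCI 60-line panel, single 10 μM dose. Cells were grown in RPMI-1640 with 5% FBS and 2 mM L-glutamine and pre-incubated 24 h before compound addition (DMSO stock). Exposure was 48 h at 37 °C, 5% CO2. Cells were fixed with cold TCA (10% final), stained with 0.4% SRB, bound dye dissolved in 10 mM Tris base, A515 read. Growth was taken relative to time-zero and untreated control plates.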

SW-620 = assay: Growth inhibition of human SW620 cells at 10 uM incubated for 48 hrs by sulforhodamine B assay; assay type: functional, cell-based; in short: as §1
NCI-H522 = assay: Growth inhibition of human NCI-H522 cells at 10 uM incubated for 48 hrs by sulforhodamine B assay; assay type: functional, cell-based; in short: as §4
786-0 = assay: Growth inhibition of human 786-0 cells at 10 uM incubated for 48 hrs by sulforhodamine B assay; assay type: functional, cell-based; in short: as §2
Cryptococcus neoformans = assay: Growth inhibition of Cryptococcus neoformans ATCC 32264 at 7.8 ug/ml incubated for 48 hrs under dark condition by broth microdilution method relative to control; assay type: functional; settings: ATCC 32264, 48 h, read-out: GI
In short: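 CLSI M27-A3 broth microdilution in RPMI-1640, DMSO ≤1%. Inoculum 1-5 × 10^3 CFU/mL. Incubated 48 h at 30 °C, dark. % inhibition = 100 − (OD405 test − sterility control)/(OD405 growth control − sterility control), with growth and sterility control wells. Triplicate.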

A549 = assay: Growth inhibition of human A549/ATCC cells at 10 uM incubated for 48 hrs by sulforhodamine B assay; assay type: functional, cell-based; in short: as §2
Klebsiella pneumoniae = assay: Antibacterial activity against ESBL positive Klebsiella pneumoniae ATCC 700603 after 24 hrs by resazurin dye based microdilution assay; assay type: functional; settings: Klebsiella pneumoniae, 700603, 24 h; in short: as §3
UACC-257 = assay: Growth inhibition of human UACC257 cells at 10 uM incubated for 48 hrs by sulforhodamine B assay; assay type: functional, cell-based; in short: as §1
Candida albicans = assay: Antifungal activity against Candida albicans ATCC 10231 incubated for 48 hrs under dark condition by broth microdilution method; assay type: functional; settings: ATCC 10231, 48 h
In short: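 CLSI M27-A3 broth microdilution in RPMI-1640, DMSO ≤1%, compounds at 250-0.98 µg/mL final. Inoculum 1-5 × 10^3 CFU/mL. Incubated 48 h at 30 °C in a moist dark chamber, read at OD405. MIC80 and MIC50 taken from % inhibition dose-response curves (mean ± SEM, triplicate). Amphotericin B was the positive control.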

U-937 = assay: Cytotoxicity against human U937 cells after 72 hrs by MTT assay; assay type: cell-based; settings: u-937, 72 h
In short: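 Exponentially growing U-937 at 1 × 10^5 cells/mL in RPMI-1640 with 10% FBS were exposed to 200, 50, 12.5 and 3.125 µg/mL for 72 h at 37 °C, 5% CO2. MTT for 3 h, stopped with isopropanol/SDS, formazan read at 570 nm, blank-corrected. LC50 by Probit from % viability against untreated cells. Triplicate, at least two independent experiments.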

SF-268 = assay: Growth inhibition of human SF268 cells at 10 uM incubated for 48 hrs by sulforhodamine B assay; assay type: functional, cell-based; in short: as §4
HL-60(TB) = assay: Growth inhibition of human HL-60(TB) cells at 10 uM incubated for 48 hrs by sulforhodamine B assay; assay type: functional, cell-based
In short: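 NCI 60-line single-dose screen at 10 μM, 48 h. Cells in RPMI-1640 with 5% FBS and 2 mM L-glutamine at 37 °C, 5% CO2. Growth measured by TCA fixation and SRB staining (515 nm), relative to time-zero and untreated control wells.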

NCI-H322M = assay: Growth inhibition of human NCI-H322M cells at 10 uM incubated for 48 hrs by sulforhodamine B assay; assay type: functional, cell-based; in short: as §4
UO-31 = assay: Growth inhibition of human UO31 cells at 10 uM incubated for 48 hrs by sulforhodamine B assay; assay type: functional, cell-based; in short: as §1
RXF 393 = assay: Growth inhibition of human RXF393 cells at 10 uM incubated for 48 hrs by sulforhodamine B assay; assay type: functional, cell-based; in short: as §4
CAKI-1 = assay: Growth inhibition of human Caki1 cells at 10 uM incubated for 48 hrs by sulforhodamine B assay; assay type: functional, cell-based; in short: as §2
SK-OV-3 = assay: Growth inhibition of human SKOV3 cells at 10 uM incubated for 48 hrs by sulforhodamine B assay; assay type: functional, cell-based; in short: as §1
Hs-578T = assay: Growth inhibition of human Hs578T cells at 10 uM incubated for 48 hrs by sulforhodamine B assay; assay type: functional, cell-based; in short: as §4
T47D = assay: Growth inhibition of human T47D cells at 10 uM incubated for 48 hrs by sulforhodamine B assay; assay type: functional, cell-based; in short: as §1
SK-MEL-28 = assay: Growth inhibition of human SK-MEL-28 cells at 10 uM incubated for 48 hrs by sulforhodamine B assay; assay type: functional, cell-based; in short: as §1
PC-3 = assay: Growth inhibition of human PC3 cells at 10 uM incubated for 48 hrs by sulforhodamine B assay; assay type: functional, cell-based; in short: as §4
NCI-H226 = assay: Growth inhibition of human NCI-H226 cells at 10 uM incubated for 48 hrs by sulforhodamine B assay; assay type: functional, cell-based; in short: as §4
OVCAR-8 = assay: Growth inhibition of human OVCAR8 cells at 10 uM incubated for 48 hrs by sulforhodamine B assay; assay type: functional, cell-based; in short: as §4

Row | SMILES | growth inhibition (GI) (U-251) | growth inhibition (GI) (SK-MEL-5) | growth inhibition (GI) (SNB-75) | growth inhibition (GI) (SNB-19) | growth inhibition (GI) (HOP-62) | MIC (Escherichia coli) [µg/mL] | growth inhibition (GI) (COLO 205) | growth inhibition (GI) (MDA-MB-468) | growth inhibition (GI) (SW-620) | growth inhibition (GI) (NCI-H522) | growth inhibition (GI) (786-0) | inhibition of growth at 7.8 µg/mL (Cryptococcus neoformans) [%] | growth inhibition (GI) (A549) | MIC (Klebsiella pneumoniae) [µg/mL] | growth inhibition (GI) (UACC-257) | MIC50 (Candida albicans) [µg/mL] | MIC80 (Candida albicans) [µg/mL] | LC50 (U-937) [µg/mL] | growth inhibition (GI) (SF-268) | growth inhibition (GI) (HL-60(TB)) | other results
1 | Clc1ccc(C2=NN(c3ccccc3)C(c3cccc(Nc4ccnc5cc(Cl)ccc45)c3)C2)cc1 (configuration not stated) | inactive | inactive | inactive | inactive | inactive | > 1000 | inactive | inactive | inactive | inactive | inactive | 0 | inactive | > 1000 | inactive | ≥ 250 | ≥ 250 | > 200 | inactive | inactive | growth inhibition (GI) (NCI-H322M): inactive; growth inhibition (GI) (UO-31): inactive; growth inhibition (GI) (RXF 393): inactive; growth inhibition (GI) (CAKI-1): inactive; growth inhibition (GI) (SK-OV-3): inactive; growth inhibition (GI) (Hs-578T): inactive; growth inhibition (GI) (T47D): inactive; growth inhibition (GI) (SK-MEL-28): inactive; growth inhibition (GI) (PC-3): inactive; growth inhibition (GI) (NCI-H226): inactive; growth inhibition (GI) (OVCAR-8): inactive
2 | COc1cc(C2=NN(c3ccc(Cl)cc3)C(c3cccc(Nc4ccnc5cc(Cl)ccc45)c3)C2)cc(OC)c1OC (configuration not stated) | inactive | inactive | inactive | inactive | inactive | > 1000 | inactive | inactive | inactive | inactive | inactive | 10.4 | inactive | > 1000 | inactive | ≥ 250 | ≥ 250 | > 200 | inactive | inactive | growth inhibition (GI) (NCI-H322M): inactive; growth inhibition (GI) (UO-31): inactive; growth inhibition (GI) (RXF 393): inactive; growth inhibition (GI) (CAKI-1): inactive; growth inhibition (GI) (SK-OV-3): inactive; growth inhibition (GI) (Hs-578T): inactive; growth inhibition (GI) (T47D): inactive; growth inhibition (GI) (SK-MEL-28): inactive; growth inhibition (GI) (PC-3): inactive; growth inhibition (GI) (NCI-H226): inactive; growth inhibition (GI) (OVCAR-8): inactive
3 | COc1cc(C(=O)/C=C/c2cccc(Nc3ccnc4cc(Cl)ccc34)c2)cc(OC)c1OC | Active | Active | Active | Active | Active | > 1000 | Active | Active | Active | Active | Active | 0 | Active | > 1000 | Active | ≥ 250 | ≥ 250 | 0.9 (≈ 1.89 µM) | Active | Active | growth inhibition (GI) (NCI-H322M): Active; growth inhibition (GI) (UO-31): Active; growth inhibition (GI) (RXF 393): Active; growth inhibition (GI) (SK-OV-3): Active; growth inhibition (GI) (Hs-578T): Active; growth inhibition (GI) (T47D): Active; growth inhibition (GI) (SK-MEL-28): Active; growth inhibition (GI) (PC-3): Active; growth inhibition (GI) (NCI-H226): Active; growth inhibition (GI) (OVCAR-8): Active
